Laboratory results published in ChEMBL document CHEMBL1649132, “Dry powder nitroimidazopyran antibiotic PA-824 aerosol for inhalation” (Antimicrob Agents Chemother, 2009).
In brackets after ≈: the same amount, converted by molar mass.

Legend:
Cavia porcellus [1] = experiment: AUC (0 to infinity) in guinea pig at 40 mg/kg, po by HPLC method; assay type: ADME, organism-based, Plasma; design: time infinity, dose 40 mg/kg, route oral; conditions: in vivo
Outline: (§1)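 Healthy male guinea pigs (463.86 ± 65.11 g), jugular vein cannulated 24 h before dosing; n = 6 or 7 per group. Dosing was i.v. solution 20 mg/kg, oral gavage of mixed micelle suspension (10% hydroxypropyl-β-cyclodextrin, 10% lecithin) 40 mg/kg, or intratracheal insufflation of porous dry powder at nominal 20, 40, 60 mg/kg. For insufflation, the delivered dose was taken by weighing the device before and after. Blood was drawn 0–24 h (to 32 h at 60 mg/kg) and plasma assayed by validated HPLC-UV (standards 0.20–50 µg/ml).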

[2] = Chemical stability of the compound at 40 degC; assay type: physicochemical
[3] = Half life in po dosed monkey; assay type: ADME, organism-based, Macaca mulatta; conditions: rhesus monkey, in vivo
[4] = Cmax in guinea pig at 20 mg/kg, administered via intratracheal insufflation by HPLC method; assay type: ADME, organism-based, Cavia porcellus; design: dose 20 mg/kg, route endotracheal; conditions: in vivo, inhaled or intranasal; outline: as §1
[5] = Elimination rate constant in guinea pig at 60 mg/kg, administered via intratracheal insufflation by HPLC method; assay type: ADME, organism-based, Cavia porcellus; design: dose 60 mg/kg, route endotracheal; conditions: in vivo, inhaled or intranasal; outline: as §1
[6] = Ratio of Cmax in mouse at 100 mg/kg, po to MIC for Mycobacterium tuberculosis; assay type: functional
[7] = Chemical stability of the compound at 4 degC; assay type: physicochemical
[8] = Tmax in guinea pig at 20 mg/kg, iv by HPLC method; assay type: ADME, organism-based, Cavia porcellus; design: dose 20 mg/kg, route intravenous; conditions: in vivo; outline: as §1
[9] = Bioavailability in guinea pig at 60 mg/kg, administered via intratracheal insufflation by HPLC method; assay type: ADME, organism-based, Cavia porcellus; conditions: in vivo, inhaled or intranasal; outline: as §1
[10] = Mean residence time in guinea pig at 40 mg/kg, administered via intratracheal insufflation by HPLC method; assay type: ADME, organism-based, Cavia porcellus; design: dose 40 mg/kg, route endotracheal; conditions: in vivo, inhaled or intranasal; outline: as §1
[11] = Half life in guinea pig at 20 mg/kg, iv by HPLC method; assay type: ADME, organism-based, Cavia porcellus; design: dose 20 mg/kg, route intravenous; conditions: in vivo; outline: as §1
[12] = Ratio of Cmax in guinea pig at 40 mg/kg, po to MIC for Mycobacterium tuberculosis; assay type: functional
[13] = Tmax in po dosed rat; assay type: ADME, organism-based; conditions: in vivo
Cavia porcellus [14] = experiment: AUC (0 to infinity) in guinea pig at 20 mg/kg, iv by HPLC method; assay type: ADME, organism-based, Plasma; design: time infinity, dose 20 mg/kg, route intravenous; conditions: in vivo; outline: as §1
[15] = Mean residence time in guinea pig at 20 mg/kg, iv by HPLC method; assay type: ADME, organism-based, Cavia porcellus; design: dose 20 mg/kg, route intravenous; conditions: in vivo; outline: as §1
[16] = Bioavailability in guinea pig at 40 mg/kg, administered via intratracheal insufflation by HPLC method; assay type: ADME, organism-based, Cavia porcellus; conditions: in vivo, inhaled or intranasal; outline: as §1
[17] = Half life in guinea pig at 60 mg/kg, administered via intratracheal insufflation by HPLC method; assay type: ADME, organism-based, Cavia porcellus; design: dose 60 mg/kg, route endotracheal; conditions: in vivo, inhaled or intranasal; outline: as §1
[18] = Cmax in guinea pig at 60 mg/kg, administered via intratracheal insufflation by HPLC method; assay type: ADME, organism-based, Cavia porcellus; design: dose 60 mg/kg, route endotracheal; conditions: in vivo, inhaled or intranasal; outline: as §1
[19] = Elimination rate constant in guinea pig at 40 mg/kg, administered via intratracheal insufflation by HPLC method; assay type: ADME, organism-based, Cavia porcellus; design: dose 40 mg/kg, route endotracheal; conditions: in vivo, inhaled or intranasal; outline: as §1
[20] = Tmax in po dosed monkey; assay type: ADME, organism-based, Macaca mulatta; conditions: rhesus monkey, in vivo
[21] = Half life in po dosed dog; assay type: ADME, organism-based, Canis lupus familiaris; conditions: in vivo
[22] = Chemical stability of the compound after 6 months; assay type: physicochemical; conditions: 4383 h
[23] = Half life in guinea pig at 40 mg/kg, po by HPLC method; assay type: ADME, organism-based, Cavia porcellus; design: dose 40 mg/kg, route oral; conditions: in vivo; outline: as §1
[24] = Half life in guinea pig at 20 mg/kg, administered via intratracheal insufflation by HPLC method; assay type: ADME, organism-based, Cavia porcellus; design: dose 20 mg/kg, route endotracheal; conditions: in vivo, inhaled or intranasal; outline: as §1
[25] = Mean residence time in guinea pig at 20 mg/kg, administered via intratracheal insufflation by HPLC method; assay type: ADME, organism-based, Cavia porcellus; design: dose 20 mg/kg, route endotracheal; conditions: in vivo, inhaled or intranasal; outline: as §1
[26] = Elimination rate constant in guinea pig at 40 mg/kg, po by HPLC method; assay type: ADME, organism-based, Cavia porcellus; design: dose 40 mg/kg, route oral; conditions: in vivo; outline: as §1
[27] = Tmax in guinea pig at 20 mg/kg, administered via intratracheal insufflation by HPLC method; assay type: ADME, organism-based, Cavia porcellus; design: dose 20 mg/kg, route endotracheal; conditions: in vivo, inhaled or intranasal; outline: as §1
[28] = Cmax in guinea pig at 40 mg/kg, administered via intratracheal insufflation by HPLC method; assay type: ADME, organism-based, Cavia porcellus; design: dose 40 mg/kg, route endotracheal; conditions: in vivo, inhaled or intranasal; outline: as §1
[29] = Tmax in guinea pig at 40 mg/kg, administered via intratracheal insufflation by HPLC method; assay type: ADME, organism-based, Cavia porcellus; design: dose 40 mg/kg, route endotracheal; conditions: in vivo, inhaled or intranasal; outline: as §1
[30] = Metabolic stability of the compound assessed as compound remaining in lung of guinea pig at 40 mg/kg, po after 32 hrs; assay type: ADME, organism-based, Cavia porcellus; design: dose 40 mg/kg, route oral; conditions: in vivo
Outline: (§2)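 After the last blood sample (32 h), the guinea pigs were euthanized by exsanguination. BAL fluid was collected with 5 ml sterile saline and centrifuged. The supernatant was assayed for drug by the plasma HPLC method, adapted for BAL fluid. Routes were i.v. 20 mg/kg, oral 40 mg/kg, or insufflated powder 20, 40, 60 mg/kg; n = 6 or 7.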

[31] = Half life in guinea pig at 40 mg/kg, administered via intratracheal insufflation by HPLC method; assay type: ADME, organism-based, Cavia porcellus; design: dose 40 mg/kg, route endotracheal; conditions: in vivo, inhaled or intranasal; outline: as §1
[32] = Ratio of Cmax in guinea pig at 40 mg/kg, administered via intratracheal insufflation to MIC for Mycobacterium tuberculosis; assay type: functional; conditions: route endotracheal
[33] = Chemical stability of the compound after 12 months; assay type: physicochemical; conditions: 8766 h
[34] = tested on: Mycobacterium tuberculosis; experiment: Antimicrobial activity against Mycobacterium tuberculosis; assay type: functional
Cavia porcellus [35] = experiment: Bioavailability (0 to infinity) in guinea pig at 40 mg/kg, po by HPLC method; assay type: ADME, organism-based; conditions: in vivo; outline: as §1
[36] = Elimination rate constant in guinea pig at 20 mg/kg, iv by HPLC method; assay type: ADME, organism-based, Cavia porcellus; design: dose 20 mg/kg, route intravenous; conditions: in vivo; outline: as §1
[37] = Metabolic stability of the compound assessed as compound remaining in lung of guinea pig at 20 mg/kg, iv after 32 hrs; assay type: ADME, organism-based, Cavia porcellus; design: dose 20 mg/kg, route intravenous; conditions: in vivo; outline: as §2
[38] = Bioavailability in guinea pig at 20 mg/kg, administered via intratracheal insufflation by HPLC method; assay type: ADME, organism-based, Cavia porcellus; conditions: in vivo, inhaled or intranasal; outline: as §1
[39] = Mean residence time in guinea pig at 60 mg/kg, administered via intratracheal insufflation by HPLC method; assay type: ADME, organism-based, Cavia porcellus; design: dose 60 mg/kg, route endotracheal; conditions: in vivo, inhaled or intranasal; outline: as §1
[40] = Cmax in guinea pig at 40 mg/kg, po by HPLC method; assay type: ADME, organism-based, Cavia porcellus; design: dose 40 mg/kg, route oral; conditions: in vivo; outline: as §1
[41] = Elimination rate constant in guinea pig at 20 mg/kg, administered via intratracheal insufflation by HPLC method; assay type: ADME, organism-based, Cavia porcellus; design: dose 20 mg/kg, route endotracheal; conditions: in vivo, inhaled or intranasal; outline: as §1
[42] = AUC (0 to infinity) in guinea pig at 60 mg/kg, administered via intratracheal insufflation by HPLC method; assay type: ADME, organism-based, Cavia porcellus; design: time infinity, dose 60 mg/kg, route endotracheal; conditions: plasma, inhaled or intranasal; outline: as §1
[43] = AUC (0 to infinity) in guinea pig at 40 mg/kg, administered via intratracheal insufflation by HPLC method; assay type: ADME, organism-based, Cavia porcellus; design: time infinity, dose 40 mg/kg, route endotracheal; conditions: plasma, inhaled or intranasal; outline: as §1
[44] = AUC (0 to infinity) in guinea pig at 20 mg/kg, administered via intratracheal insufflation by HPLC method; assay type: ADME, organism-based, Cavia porcellus; design: time infinity, dose 20 mg/kg, route endotracheal; conditions: plasma, inhaled or intranasal; outline: as §1
[45] = Metabolic stability of the compound assessed as compound remaining in lung of guinea pig administered via intratracheal insufflation; assay type: ADME, tissue-based, Cavia porcellus; conditions: in vivo, inhaled_or_intranasal; outline: as §2
[46] = Mean residence time in guinea pig at 40 mg/kg, po by HPLC method; assay type: ADME, organism-based, Cavia porcellus; design: dose 40 mg/kg, route oral; conditions: in vivo; outline: as §1
[47] = Cmax in guinea pig at 20 mg/kg, iv by HPLC method; assay type: ADME, organism-based, Cavia porcellus; design: dose 20 mg/kg, route intravenous; conditions: in vivo; outline: as §1
[48] = Bioavailability (0 to infinity) in guinea pig at 60 mg/kg, administered via intratracheal insufflation by HPLC method; assay type: ADME, organism-based, Cavia porcellus; conditions: in vivo, inhaled or intranasal; outline: as §1
[49] = Chemical stability of the compound at 25 degC; assay type: physicochemical
[50] = Tmax in guinea pig at 40 mg/kg, po by HPLC method; assay type: ADME, organism-based, Cavia porcellus; design: dose 40 mg/kg, route oral; conditions: in vivo; outline: as §1
[51] = Bioavailability (0 to infinity) in guinea pig at 20 mg/kg, administered via intratracheal insufflation by HPLC method; assay type: ADME, organism-based, Cavia porcellus; conditions: in vivo, inhaled or intranasal; outline: as §1
[52] = Tmax in guinea pig at 60 mg/kg, administered via intratracheal insufflation by HPLC method; assay type: ADME, organism-based, Cavia porcellus; design: dose 60 mg/kg, route endotracheal; conditions: in vivo, inhaled or intranasal; outline: as §1
[53] = Bioavailability (0 to infinity) in guinea pig at 40 mg/kg, administered via intratracheal insufflation by HPLC method; assay type: ADME, organism-based, Cavia porcellus; conditions: in vivo, inhaled or intranasal; outline: as §1

O=[N+]([O-])c1cn2c(n1)OC[C@@H](OCc1ccc(OC(F)(F)F)cc1)C2 [PRETOMANID]
AUC (Cavia porcellus [1]): 25770 ng·h/mL
Stability [2]: Stable
half-life [3]: 2 h
Cmax [4]: 2010 ng/mL
k el [5]: 3.61e-05 s⁻¹
Ratio [6]: 80
Stability [7]: Stable
Tmax [8]: 6.6 min
bioavailability [9]: 0.74%
MRT [10]: 7.52 h
half-life [11]: 1.91 h
Ratio [12]: 14
Tmax [13]: 6 h
AUC (Cavia porcellus [14]): 26540 ng·h/mL
MRT [15]: 2.69 h
bioavailability [16]: 1.12%
half-life [17]: 5.91 h
Cmax [18]: 4580 ng/mL
k el [19]: 4.72e-05 s⁻¹
Tmax [20]: 3.33 h
half-life [21]: 1 h
Stability [22]: Unstable
half-life [23]: 2.43 h
half-life [24]: 2.83 h
MRT [25]: 5.17 h
k el [26]: 8.33e-05 s⁻¹
Tmax [27]: 4.33 h
Cmax [28]: 3420 ng/mL
Tmax [29]: 3.25 h
Stability [30]: Unstable
half-life [31]: 4.38 h
Ratio [32]: 17
Stability [33]: Stable
MIC [34]: 0.015 µg/mL (≈ 0.0418 µM)
F (Cavia porcellus [35]): 0.56%
k el [36]: 0.000103 s⁻¹
Stability [37]: Unstable
bioavailability [38]: 2.11%
MRT [39]: 8.26 h
Cmax [40]: 4140 ng/mL
k el [41]: 6.67e-05 s⁻¹
AUC(0-inf) [42]: 51000 ng·h/mL
AUC(0-inf) [43]: 32300 ng·h/mL
AUC(0-inf) [44]: 14800 ng·h/mL
Activity [45]: Dose-dependent effect
MRT [46]: 5.37 h
Cmax [47]: 9190 ng/mL
bioavailability [48]: 0.62%
Stability [49]: Stable
Tmax [50]: 4 h
bioavailability [51]: 0.59%
Tmax [52]: 3.6 h
bioavailability [53]: 0.63%
